Results: ChEMBL document CHEMBL1150956, “Antitubercular natural products: berberine from the roots of commercial Hydrastis canadensis powder. Isolation of inactive 8-oxotetrahydrothalifendine, canadine, beta-hydrastine, and two new quinic acid esters, hycandinic acid esters-1 and -2” (1998)
The source made the active and inactive calls. No cut-off for these calls is given here.

What was measured:
[1] = test system: Mycobacterium intracellulare; test: Antimicrobial activity against recombinant Mycobacterium intracellular expressing pMV361 lux after 3 days by luciferase assay; format: functional; conditions: 72 h
Method in brief: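 Recombinant M. intracellulare pMV361 lux at about 5e5 cfu/mL final, in Middlebrook 7H9 broth with compound at 0.1–50 µg/mL; no-drug 1% DMSO growth controls. Incubated at 36 °C in ambient air. 100 µL culture plus 100 µL of 1 mM luciferin, read as RLU at day 0 (within 30 min) and after 3 days.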

[2] = test system: Mycolicibacterium smegmatis; test: Antimicrobial activity against Mycobacterium smegmatis ATCC 607 at 1000 ug/ml; format: functional, organism-based
Staphylococcus aureus [3] = test: Antimicrobial activity against Staphylococcus aureus ATCC 13709 at 1000 ug/ml; format: functional, organism-based
Candida albicans [4] = test: Antimicrobial activity against Candida albicans ATCC 10231 at 1000 ug/ml; format: functional, organism-based
Klebsiella pneumoniae [5] = test: Antimicrobial activity against Klebsiella pneumoniae ATCC 10031 at 1000 ug/ml; format: functional, organism-based
Pseudomonas aeruginosa [6] = test: Antimicrobial activity against Pseudomonas aeruginosa ATCC 27853; format: functional
Escherichia coli [7] = test: Antimicrobial activity against Escherichia coli ATCC 9637; format: functional
Klebsiella pneumoniae [8] = test: Antimicrobial activity against Klebsiella pneumoniae ATCC 10031; format: functional
Candida albicans [9] = test: Antimicrobial activity against Candida albicans ATCC 10231; format: functional
[10] = test system: Mycolicibacterium smegmatis; test: Antimicrobial activity against Mycobacterium smegmatis ATCC 607; format: functional
Staphylococcus aureus [11] = test: Antimicrobial activity against Staphylococcus aureus ATCC 13709; format: functional
[12] = test system: Salmonella enterica subsp. enterica serovar Gallinarum; test: Antimicrobial activity against Salmonella gallinarum ATCC 9184; format: functional
[13] = test system: Salmonella enterica subsp. enterica serovar Gallinarum; test: Antimicrobial activity against Salmonella gallinarum ATCC 9184 at 1000 ug/ml; format: functional, organism-based
Pseudomonas aeruginosa [14] = test: Antimicrobial activity against Pseudomonas aeruginosa ATCC 27853 at 1000 ug/ml; format: functional, organism-based
Escherichia coli [15] = test: Antimicrobial activity against Escherichia coli ATCC 9637 at 1000 ug/ml; format: functional, organism-based

SMILES	MIC [1]	Activity [2]	Activity (Staphylococcus aureus [3])	Activity (Candida albicans [4])	Activity (Klebsiella pneumoniae [5])	further results
COc1c(O)ccc2c1C(=O)N1CCc3cc4c(cc3C1C2)OCO4 (configuration not stated)	> 50 mg/L	inactive	inactive	inactive	inactive	–
CCCCOC(=O)[C@@]1(O)CC(OC(=O)/C=C/c2ccc(O)c(OC)c2)[C@H](O)[C@H](O)C1 (some centres not stated)	–	inactive	inactive	inactive	–	–
COc1c(OC(C)=O)ccc2c1C(=O)N1CCc3cc4c(cc3C1C2)OCO4 (configuration not stated)	> 50 mg/L	inactive	inactive	inactive	inactive	–
CCCCOC(=O)[C@@]1(OC(C)=O)CC(OC(C)=O)[C@H](OC(=O)/C=C/c2ccc(OC(C)=O)c(OC)c2)[C@H](OC(C)=O)C1 (some centres not stated)	–	inactive	inactive	inactive	–	–
CCCCOC(=O)[C@@]1(O)CC(OC(C)=O)[C@H](OC(=O)/C=C/c2ccc(OC(C)=O)c(OC)c2)[C@H](OC(C)=O)C1 (some centres not stated)	–	inactive	inactive	inactive	–	–
CN[C@@H]1[C@H](O[C@H]2[C@H](O[C@H]3[C@H](O)[C@@H](O)[C@H](N=C(N)N)[C@@H](O)[C@@H]3N=C(N)N)O[C@@H](C)[C@]2(O)C=O)O[C@@H](CO)[C@H](O)[C@H]1O.CN[C@@H]1[C@H](O[C@H]2[C@H](O[C@H]3[C@H](O)[C@@H](O)[C@H](N=C(N)N)[C@@H](O)[C@@H]3N=C(N)N)O[C@@H](C)[C@]2(O)C=O)O[C@@H](CO)[C@H](O)[C@H]1O.O=S(=O)(O)O.O=S(=O)(O)O.O=S(=O)(O)O [STREPTOMYCIN SULFATE]	–	–	–	–	–	MIC (Pseudomonas aeruginosa [6]): 25 mg/L; MIC (Escherichia coli [7]): 6.25 mg/L; MIC (Klebsiella pneumoniae [8]): 1.56 mg/L; MIC (Candida albicans [9]): > 100 mg/L; MIC [10]: 1.56 mg/L; MIC (Staphylococcus aureus [11]): 6.25 mg/L; MIC [12]: 50 mg/L
COc1ccc2cc3[n+](cc2c1OC)CCc1cc2c(cc1-3)OCO2.[Cl-] [BERBERINE CHLORIDE]	200 mg/L	–	–	–	–	MIC (Klebsiella pneumoniae [8]): 100 mg/L; MIC (Candida albicans [9]): 100 mg/L; MIC [10]: 25 mg/L; MIC (Staphylococcus aureus [11]): 50 mg/L
COc1ccc2c(c1OC)CN1CCc3cc4c(cc3[C@@H]1C2)OCO4 [CANADINE]	> 50 mg/L	inactive	inactive	inactive	inactive	–
CCCCOC(=O)[C@@]1(O)CC(OC(=O)/C=C/c2ccc(OC(C)=O)c(OC)c2)[C@H](OC(C)=O)[C@H](OC(C)=O)C1 (some centres not stated)	–	inactive	inactive	inactive	–	–
CCCCOC(=O)[C@@]1(O)CC(O)[C@H](OC(=O)/C=C/c2ccc(O)c(OC)c2)[C@H](O)C1 (some centres not stated)	–	inactive	inactive	inactive	–	–
COc1ccc2c(c1OC)C(=O)N1CCc3cc4c(cc3C1C2)OCO4 (configuration not stated)	> 50 mg/L	inactive	inactive	inactive	inactive	–
COc1ccc2c(c1OC)C(=O)O[C@@H]2C1c2cc3c(cc2CCN1C)OCO3 (some centres not stated)	–	inactive	inactive	inactive	inactive	Activity [13]: inactive; Activity (Pseudomonas aeruginosa [14]): inactive; Activity (Escherichia coli [15]): inactive
CCCCOC(=O)[C@@]1(OC(C)=O)CC(OC(=O)/C=C/c2ccc(OC(C)=O)c(OC)c2)[C@H](OC(C)=O)[C@H](OC(C)=O)C1 (some centres not stated)	–	inactive	inactive	inactive	–	–
